Assay outcomes deposited in PubChem BioAssay by The Scripps Research Institute Molecular Screening Center.
Most compounds without a hit are left out; they make up all but 4.3% or so of the library.
STAT3 act-1: STAT3 signaling activation | U3A cells, IL-6 STAT3-luciferase reporter, luminescence; 100% = signal with IL-6 EC80 alone | activation (% of control), % at 5.6 µM | actives 0.91% (n = 190,000);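 active = activation above the screen-wide mean of compound activation plus 3 SD, cut at about 130% in these data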;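 also: 0% = background luminescence of wells with medium and substrate only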
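Assay system – human STAT1-deficient U3A cells with stable STAT3-luciferase reporter · Also added – IL-6 (33 ng/mL) · Schedule – compound 1 h, then IL-6 6 h at 37 °C · Technique – reporter luminescence signal · Evaluation – % activation versus median of IL-6-stimulated wells · Benchmarks – IL-6-only wells as 100% reference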
STAT1 inh: reduces IFN-gamma driven STAT1 reporter signal | actives 0.35% (n = 200,000) | NIH 3T3 STAT1-luciferase reporter, luminescence | AID 920 | inhibition, % at 5.5 µM;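 active = inhibition above a set limit, the mean inhibition across all tested compounds plus 3 SD, cut at about 34% in these data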;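 also: 0% = IFN-gamma with DMSO and 100% = IFN-gamma with 300 µM nifuroxazide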
STAT3 inh-1: reduces IL-6 driven STAT3 reporter signal; U3A cells, IL-6 STAT3-luciferase reporter, luminescence; host cell line lacks STAT1; actives 0.89% (n = 190,000); AID 862; inhibition, % at 5.5 µM;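 active = inhibition above the mean inhibition across all screened compounds plus 3 SD, cut at about 44% in these data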;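 also: 0% = DMSO only wells and 100% = 100 µM nifuroxazide control wells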
STAT1 act-1: activators of IFN-gamma induced STAT1 signaling | actives 2.6% (n = 200,000) | NIH 3T3 STAT1-luciferase reporter, luminescence; 100% = IFN-gamma alone, no compound | activation (% of control), % at 5.5 µM | AID 932;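 active = activation above the screen-wide mean activation plus 3 SD, cut at about 130% in these data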;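 also: raw ratio to IFN-gamma control signal so 100% means no change and 0% no light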
STAT3 inh-2: confirmation of STAT3 signaling inhibitors. shares compounds with STAT3 inh-1. U3A cells, IL-6 STAT3 luciferase reporter, luminescence; cell line lacks STAT1. inhibition, % at 5.7 µM. actives 45% (n = 1,200);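 active = inhibition above the hit cutoff computed for the primary STAT3 screen, cut at about 44% in these data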;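 also: 0% = IL-6 plus DMSO and 100% = IL-6 plus nifuroxazide control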
NFkB inh 2: inhibits NF-kappaB, counter-screen to STAT3 inhibitors; shares compounds with STAT3 inh-1; HEK293T NF-kB luciferase reporter, TNF-alpha induced; inhibition, % at 5.7 µM; actives 36% (n = 1,200);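 active = inhibition above the mean of solvent-only control wells plus 3 SD, cutoff set per campaign, cut at about 13% in these data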;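 also: 0% = TNF-alpha with DMSO and 100% = TNF-alpha with MG high control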
STAT1 inh 2: counter-screen for STAT3 inhibitors: STAT1 inhibition; inhibition, % at 5.7 µM; NIH 3T3 STAT1-luciferase reporter, IFN-gamma induced, luminescence; shares compounds with STAT3 inh-1; actives 27% (n = 1,200);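 active = inhibition above the mean plus 3 SD of solvent-only control wells, limit set per screening run, cut at about 16% in these data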;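 also: 0% = DMSO with IFN-gamma and 100% = nifuroxazide control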
STAT3 act-2: confirmation of STAT3 signaling activators; actives 64% (n = 1,200); U3A STAT3-luciferase reporter, IL-6 potentiation, luminescence; U3A cells lack STAT1; 100 means same as IL-6 alone; shares compounds with STAT3 act-1; potentiation (% of control), % at 5.7 µM; AID 1267;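 active = percent activation of the STAT3 luciferase reporter above a set limit taken from the earlier primary screen, cut at about 130% in these data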;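 also: 0% = background signal of medium plus substrate and 100% = median of IL-6 with DMSO wells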
NFkB act STAT3ct: activates NF-kappaB, counter-screen to STAT3 activators. actives 11% (n = 1,200). human cells, NF-kappaB reporter activation. activation (% of control), % at 5.7 µM. shares compounds with STAT3 act-1. AID 1309; in the data active = activation above about 120%;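 also: reporter induced by TNF-alpha stimulation; 100% = median of stimulated DMSO wells and 0% = no signal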
STAT1 act-2: activates STAT1, counter-screen to STAT3 activators; shares compounds with STAT3 act-1; actives 13% (n = 1,200); activation (% of control), % at 5.7 µM; NIH 3T3 STAT1-luciferase reporter, IFN-gamma, luminescence;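 active = activation above the solvent-only control well mean plus 3 SD, set per screening run, cut at about 120% in these data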;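 also: 100% = IFN-gamma with DMSO median signal so 100% means no change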
STAT1 act conf: confirmation of STAT1 signaling activators; AID 1262; NIH 3T3 STAT1-luciferase reporter, IFN-gamma potentiation, luminescence; 100% = IFN-gamma EC80 alone, no compound; shares compounds with STAT1 act-1; actives 97% (n = 1,200); activation (% of control), % at 5.7 µM;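 active = activation above a set limit carried over from the earlier primary STAT1 screen, cut at about 140% in these data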;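 also: simple ratio to median IFN-gamma plus DMSO wells so 0% means no light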
NFkB act: counter-screen for STAT1 activators: NF-kappaB activation; actives 43% (n = 1,200); activation (% of control), % at 5.7 µM; AID 1306; HEK293T NF-kB luciferase reporter, TNF-alpha stimulated, luminescence; 100% = TNF-alpha with vehicle only; shares compounds with STAT1 act-1;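 active = activation above the mean of solvent-only control wells plus 3 SD, set per campaign, cut at about 130% in these data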;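 also: TNF-alpha given at a submaximal dose yielding about 80% of full reporter signal; values are well signal over median control so 100% means no change and 0% no light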
STAT3 act STAT1c: human STAT3 activation in STAT1 activator counter-screen | U3A cells STAT3-luciferase reporter, IL-6, luminescence; cells lack STAT1; 100 = IL-6 alone, no compound effect | activation (% of control), % at 5.7 µM | actives 46% (n = 1,200) | shares compounds with STAT1 act-1 | AID 1316;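 active = activation above the solvent-only control well mean plus 3 SD, set per plate batch, cut at about 110% in these data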;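 also: 0% = no luminescence and 100% = median IL-6 plus DMSO wells; higher means more STAT3 reporter activation so hits are non-selective activators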
* = called active by the depositor; i = inactive; . = not tested or not shown.

SMILES	STAT3 act-1	STAT1 inh	STAT3 inh-1	STAT1 act-1	STAT3 inh-2	NFkB inh 2	STAT1 inh 2	others
Cc1ccc2ncccc2c1NC(=S)NC(=O)c1ccccc1	136.6*	14.8	-34.6	85.0	.	.	.	STAT3 act-2=146.4*;NFkB act STAT3ct=109.9;STAT1 act-2=100.4
O=c1c2c(nc3cc(-c4ccc(F)cc4)[nH]n13)CCCC2	55.6	-83.8	52.7*	176.7*	18.9	-26.7	-133.4	STAT1 act conf=240.4*;NFkB act=115.1;STAT3 act STAT1c=92.5
O=[N+]([O-])c1ccc(/C=N/N=C/c2ccc([N+](=O)[O-])o2)o1	54.5	-88.9	58.3*	182.4*	12.7	-46.9	-45.7	STAT1 act conf=134.5*;NFkB act=137.6*;STAT3 act STAT1c=84.6
Cc1nn(-c2ccccc2)c(N)c1Sc1cccc([N+](=O)[O-])c1	91.5	-0.7	9.6	100.6	.	.	.
CCOC(=O)/C(C#N)=C\c1cc(C)n(-c2ccccc2)c1C	64.1	-71.0	44.9*	164.8*	-0.2	-35.5	-148.9	STAT1 act conf=237.9*;NFkB act=113.3;STAT3 act STAT1c=115.4*
CCC(C)C(=O)Nc1nc(C)c(-c2csc(Nc3ccc(Cl)cc3)n2)s1 (stereo unspecified)	138.8*	10.1	-47.8	91.0	.	.	.	STAT3 act-2=118.4;NFkB act STAT3ct=102.0;STAT1 act-2=99.7
CCOC(=O)c1ccc(NC(=O)CN2C(=O)CSC(C)C2=O)cc1 (stereo unspecified)	104.8	-14.8	-8.6	113.2	.	.	.
CCNc1nc(NC(C)(C)C)nc(SC(C(C)=O)C(C)=O)n1	140.5*	-2.8	-44.0	103.9	.	.	.	STAT3 act-2=118.5;NFkB act STAT3ct=117.1;STAT1 act-2=109.9
CNC(=S)N/N=C/c1ccc(OCC(=O)Nc2c(C)cc(C)cc2C)c(OC)c1	126.3	-0.1	-37.6	100.1	.	.	.
Cc1cc(N/N=C/c2ccc([N+](=O)[O-])o2)nc2ccccc12	82.6	-0.1	25.4	98.8	.	.	.
O=S(=O)(NCc1cn2ccsc2n1)c1cccs1	110.5	-18.9	-6.3	117.3	.	.	.
O=C(Nc1cccc2cccnc12)C1CCCC1	98.2	3.9	4.9	96.5	.	.	.
Oc1ccccc1CNc1cnc2ccccc2c1	84.7	-5.9	21.4	102.7	.	.	.
CC(C)Cc1cc(C(=O)NCc2cccnc2)no1	105.2	-1.0	-1.6	100.9	.	.	.
O=C(N/N=C\c1cccs1)c1ccccc1-n1cccc1	137.8*	2.0	-44.2	96.7	.	.	.	STAT3 act-2=148.1*;NFkB act STAT3ct=104.6;STAT1 act-2=96.2
O=C(Nc1ccc2c(c1)nc1n2CCOC1)c1ccco1	98.8	-23.2	4.9	121.3	.	.	.
CCN(CC)S(=O)(=O)c1ccc(C(=O)OCC(=O)Nc2ccc(-c3nc4ccc(C)cc4s3)cc2)cc1	60.3	-59.9	46.9*	153.4*	29.6	-22.5	-73.8	STAT1 act conf=175.3*;NFkB act=114.4;STAT3 act STAT1c=74.5
CCc1nc2c(c(=O)c3ccccc3n2C)c(=O)n1CCc1ccc(OC)cc1	144.3*	-10.7	-51.8	109.7	.	.	.	STAT3 act-2=202.2*;NFkB act STAT3ct=92.2;STAT1 act-2=113.1
N#Cc1cc2c(nc1Cl)CCCC2	102.3	-3.4	-5.5	103.0	.	.	.
Cc1cccc(N2CCN(C(=O)CSCc3c(C)noc3C)CC2)c1C	45.7	22.0	69.6*	79.9	59.1*	11.3	14.3
O=C(CN(c1cccc(C(F)(F)F)c1)S(=O)(=O)c1ccc(Cl)c([N+](=O)[O-])c1)NCc1ccc(F)cc1	86.8	-4.3	22.3	103.9	.	.	.
COc1ccc(/C=N/Nc2cc(OC)ncn2)cc1	58.6	-58.6	51.4*	152.4*	3.0	-24.8	-138.5	STAT1 act conf=227.5*;NFkB act=97.6;STAT3 act STAT1c=84.0
N#C/C(=C\c1ccco1)Sc1nc2ccccc2s1	137.6*	-4.2	-44.6	103.8	.	.	.	STAT3 act-2=122.2;NFkB act STAT3ct=106.7;STAT1 act-2=102.5
O=C(CNCc1ccco1)Nc1ccc(Oc2ccccc2)cc1	96.2	0.7	12.6	99.5	.	.	.
O=C(CCCNC(=O)/C(=C/c1ccccc1F)NC(=O)c1ccccc1)OCc1ccccc1	113.0	-11.3	-11.2	110.2	.	.	.
SMILES	STAT3 act-1	STAT1 inh	STAT3 inh-1	STAT1 act-1	STAT3 inh-2	NFkB inh 2	STAT1 inh 2	others
CCCCOC(=O)Nc1ccc(N2CCOCC2)cc1	102.5	-23.1	-1.0	121.4	.	.	.
COc1ccc(NS(=O)(=O)c2ccc(NC(=O)c3ccc(CN4CCOCC4)cc3)cc2)cc1	38.5	19.8	73.1*	81.1	66.0*	15.8*	13.7
Cc1nc(C)c(C(=O)Nc2ccc(Oc3ccccc3)cc2)o1	56.6	20.7	55.1*	80.9	28.4	3.3	-2.0
COc1ccc(-c2nc[nH]c2[N+](=O)[O-])cc1	98.7	-4.7	6.2	101.2	.	.	.
C=CCn1c(C)csc1=Nc1ccc(C(=O)O)cc1	99.6	-8.3	2.2	105.2	.	.	.
COc1ccc(C(=O)N=c2nc3ccccn3s2)cc1	55.2	-91.4	57.2*	181.9*	15.6	-40.1	-189.0	STAT1 act conf=313.2*;NFkB act=120.2;STAT3 act STAT1c=94.2
N#C/C(=C\c1ccc(N2CCOCC2)o1)c1nc2ccccc2[nH]1	44.9	-65.7	66.0*	160.1*	13.8	-28.0	-162.9	STAT1 act conf=254.8*;NFkB act=113.3;STAT3 act STAT1c=90.2
Cc1nc(/N=C(\N)NC(=O)c2ccccc2)nc2ccccc12	177.3*	-1.8	-78.2	101.7	.	.	.	STAT3 act-2=168.4*;NFkB act STAT3ct=121.3*;STAT1 act-2=115.9
Cc1cnc(NC(=O)c2sc3ccccc3c2Cl)s1	46.2	-64.9	63.9*	158.9*	15.3	24.2*	-50.3	STAT1 act conf=172.3*;NFkB act=70.9;STAT3 act STAT1c=79.1
